Source: ChEMBL document CHEMBL1153345, “Novel tricyclic inhibitors of IkappaB kinase” (J Med Chem, 2009)

Legend:
[1] = target: T1, Inhibitor of nuclear factor kappa-B kinase subunit epsilon (Homo sapiens, UniProt Q14164); experiment: Inhibition of IKKepsilon
T1 sequence (Q14164 whole entry): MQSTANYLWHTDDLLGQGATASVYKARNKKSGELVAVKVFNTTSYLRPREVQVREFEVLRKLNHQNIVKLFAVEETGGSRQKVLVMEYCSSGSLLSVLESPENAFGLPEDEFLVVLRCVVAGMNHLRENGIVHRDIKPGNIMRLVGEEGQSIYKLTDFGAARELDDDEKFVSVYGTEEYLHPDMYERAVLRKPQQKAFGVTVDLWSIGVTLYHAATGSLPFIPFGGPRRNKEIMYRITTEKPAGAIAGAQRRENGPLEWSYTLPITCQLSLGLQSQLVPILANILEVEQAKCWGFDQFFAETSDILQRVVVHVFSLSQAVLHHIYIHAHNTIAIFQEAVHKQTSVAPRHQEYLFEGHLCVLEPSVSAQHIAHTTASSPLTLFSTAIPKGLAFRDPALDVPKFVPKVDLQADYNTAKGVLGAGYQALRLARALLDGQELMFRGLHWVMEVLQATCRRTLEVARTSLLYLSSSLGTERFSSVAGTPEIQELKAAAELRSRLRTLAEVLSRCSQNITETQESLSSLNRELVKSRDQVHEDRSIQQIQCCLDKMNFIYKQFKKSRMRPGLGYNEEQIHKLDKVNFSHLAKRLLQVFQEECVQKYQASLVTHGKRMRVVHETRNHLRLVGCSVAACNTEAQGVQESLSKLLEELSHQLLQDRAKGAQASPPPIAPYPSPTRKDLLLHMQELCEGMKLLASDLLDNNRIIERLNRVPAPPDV
In short: (§1)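 In-house kinase selectivity panel of 30 kinases; enzyme inhibition values reported in µM.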

[2] = target: T2, Inhibitor of nuclear factor kappa-B kinase subunit alpha (Homo sapiens, UniProt O15111); experiment: Inhibition of IKK1-mediated phosphorylation of GST-IkappaBalpha fusion protein afterr 60 mins by fluorescence polarization assay
T2 sequence (O15111 whole entry): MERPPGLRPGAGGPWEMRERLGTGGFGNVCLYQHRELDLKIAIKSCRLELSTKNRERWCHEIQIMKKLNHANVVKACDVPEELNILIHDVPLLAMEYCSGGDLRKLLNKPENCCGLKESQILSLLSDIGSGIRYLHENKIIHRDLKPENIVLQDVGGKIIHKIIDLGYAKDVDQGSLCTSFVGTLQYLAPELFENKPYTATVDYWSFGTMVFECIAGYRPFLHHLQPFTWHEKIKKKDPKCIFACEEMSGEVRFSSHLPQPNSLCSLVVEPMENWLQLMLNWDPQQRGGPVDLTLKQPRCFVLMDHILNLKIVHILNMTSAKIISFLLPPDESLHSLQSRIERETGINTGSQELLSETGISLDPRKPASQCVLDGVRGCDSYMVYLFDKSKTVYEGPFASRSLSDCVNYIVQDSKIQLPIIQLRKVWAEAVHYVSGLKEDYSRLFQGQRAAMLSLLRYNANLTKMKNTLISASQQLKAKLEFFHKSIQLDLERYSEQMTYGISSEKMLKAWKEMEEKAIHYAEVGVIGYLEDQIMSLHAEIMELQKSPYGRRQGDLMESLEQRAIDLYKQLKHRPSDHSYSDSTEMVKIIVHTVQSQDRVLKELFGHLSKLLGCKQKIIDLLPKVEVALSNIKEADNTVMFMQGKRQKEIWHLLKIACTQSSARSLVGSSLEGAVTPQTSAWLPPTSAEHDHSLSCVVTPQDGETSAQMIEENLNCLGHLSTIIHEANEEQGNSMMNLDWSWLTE
In short: (§2)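 GST-IκBα (50 µg/mL) with 20 µM ATP in 25 mM Tris-HCl pH 7.5, 7.5 mM MgCl2, 1 mM DTT, 5% glycerol, BSA; reaction started by adding IKK enzyme (IKK-2 typically 3 µg/mL final) at room temperature. Stopped after 60 min with 33 mM EDTA. Phospho-IκBα quantified by fluorescence polarization, competing with a fluorescein-labelled phosphopeptide for anti-phospho-IκBα antibody.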

[3] = target: Serine/threonine-protein kinase PLK1 (Homo sapiens, UniProt P53350); experiment: Inhibition of Plk1; in short: as §1
Sequence of Serine/threonine-protein kinase PLK1 (P53350 whole entry): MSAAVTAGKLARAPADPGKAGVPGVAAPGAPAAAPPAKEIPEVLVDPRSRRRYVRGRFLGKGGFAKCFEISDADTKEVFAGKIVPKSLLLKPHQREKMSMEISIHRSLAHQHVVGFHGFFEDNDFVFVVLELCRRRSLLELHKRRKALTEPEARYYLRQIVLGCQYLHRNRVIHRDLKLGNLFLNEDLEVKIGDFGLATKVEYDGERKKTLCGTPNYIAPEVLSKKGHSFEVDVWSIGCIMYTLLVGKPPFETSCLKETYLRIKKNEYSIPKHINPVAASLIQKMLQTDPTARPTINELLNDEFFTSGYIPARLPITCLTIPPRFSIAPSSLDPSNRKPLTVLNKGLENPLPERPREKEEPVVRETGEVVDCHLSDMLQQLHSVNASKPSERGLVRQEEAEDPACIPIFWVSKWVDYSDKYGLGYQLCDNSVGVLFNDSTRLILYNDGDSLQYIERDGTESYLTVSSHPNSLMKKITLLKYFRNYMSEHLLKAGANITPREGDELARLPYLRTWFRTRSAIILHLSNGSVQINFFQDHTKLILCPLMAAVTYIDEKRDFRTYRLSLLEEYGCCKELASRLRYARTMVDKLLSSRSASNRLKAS

[4] = target: Tyrosine-protein kinase BTK (Homo sapiens, UniProt Q06187); experiment: Inhibition of Btk; in short: as §1
Sequence of Tyrosine-protein kinase BTK (Q06187 whole entry): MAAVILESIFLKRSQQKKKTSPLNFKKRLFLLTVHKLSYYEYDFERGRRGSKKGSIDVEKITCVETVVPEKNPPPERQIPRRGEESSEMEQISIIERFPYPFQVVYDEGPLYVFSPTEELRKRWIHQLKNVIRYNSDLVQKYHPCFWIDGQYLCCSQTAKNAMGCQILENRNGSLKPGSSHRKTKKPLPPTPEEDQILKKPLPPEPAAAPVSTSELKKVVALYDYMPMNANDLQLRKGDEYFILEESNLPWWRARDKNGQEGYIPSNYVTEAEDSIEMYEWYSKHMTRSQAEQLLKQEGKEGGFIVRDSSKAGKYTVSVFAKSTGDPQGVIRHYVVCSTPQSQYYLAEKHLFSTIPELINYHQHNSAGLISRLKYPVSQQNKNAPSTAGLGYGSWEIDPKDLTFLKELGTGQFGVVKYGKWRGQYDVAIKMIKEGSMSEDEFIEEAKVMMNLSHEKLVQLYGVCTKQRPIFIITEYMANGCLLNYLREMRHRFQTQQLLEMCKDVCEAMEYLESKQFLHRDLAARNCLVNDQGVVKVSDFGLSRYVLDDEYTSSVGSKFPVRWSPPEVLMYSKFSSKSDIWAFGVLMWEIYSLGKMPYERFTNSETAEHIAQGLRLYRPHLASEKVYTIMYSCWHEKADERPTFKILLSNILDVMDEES

[5] = target: T3, Tyrosine-protein kinase ITK/TSK (Homo sapiens, UniProt Q08881); experiment: Inhibition of Itk; in short: as §1
T3 sequence (Q08881 whole entry): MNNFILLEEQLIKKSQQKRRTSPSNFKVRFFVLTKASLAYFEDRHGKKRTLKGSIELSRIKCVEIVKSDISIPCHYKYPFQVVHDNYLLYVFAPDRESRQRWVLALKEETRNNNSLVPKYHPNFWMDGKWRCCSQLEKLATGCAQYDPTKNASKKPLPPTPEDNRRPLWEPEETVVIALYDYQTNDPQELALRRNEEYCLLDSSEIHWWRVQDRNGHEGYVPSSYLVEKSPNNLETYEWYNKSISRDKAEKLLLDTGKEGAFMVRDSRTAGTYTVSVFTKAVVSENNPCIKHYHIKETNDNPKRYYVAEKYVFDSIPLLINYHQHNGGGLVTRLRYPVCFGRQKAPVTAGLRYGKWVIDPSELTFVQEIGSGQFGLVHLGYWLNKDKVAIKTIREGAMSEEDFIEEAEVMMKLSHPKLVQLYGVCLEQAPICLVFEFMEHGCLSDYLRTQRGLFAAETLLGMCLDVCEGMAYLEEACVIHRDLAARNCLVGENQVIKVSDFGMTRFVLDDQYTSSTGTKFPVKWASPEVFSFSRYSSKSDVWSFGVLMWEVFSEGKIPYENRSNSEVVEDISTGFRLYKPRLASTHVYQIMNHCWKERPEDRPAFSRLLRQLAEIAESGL

[6] = target: T4, Inhibitor of nuclear factor kappa-B kinase subunit beta (Homo sapiens, UniProt O14920); experiment: Inhibition of IKK2-mediated phosphorylation of GST-IkappaBalpha fusion protein afterr 60 mins by fluorescence polarization assay; in short: as §2
T4 sequence (O14920 whole entry): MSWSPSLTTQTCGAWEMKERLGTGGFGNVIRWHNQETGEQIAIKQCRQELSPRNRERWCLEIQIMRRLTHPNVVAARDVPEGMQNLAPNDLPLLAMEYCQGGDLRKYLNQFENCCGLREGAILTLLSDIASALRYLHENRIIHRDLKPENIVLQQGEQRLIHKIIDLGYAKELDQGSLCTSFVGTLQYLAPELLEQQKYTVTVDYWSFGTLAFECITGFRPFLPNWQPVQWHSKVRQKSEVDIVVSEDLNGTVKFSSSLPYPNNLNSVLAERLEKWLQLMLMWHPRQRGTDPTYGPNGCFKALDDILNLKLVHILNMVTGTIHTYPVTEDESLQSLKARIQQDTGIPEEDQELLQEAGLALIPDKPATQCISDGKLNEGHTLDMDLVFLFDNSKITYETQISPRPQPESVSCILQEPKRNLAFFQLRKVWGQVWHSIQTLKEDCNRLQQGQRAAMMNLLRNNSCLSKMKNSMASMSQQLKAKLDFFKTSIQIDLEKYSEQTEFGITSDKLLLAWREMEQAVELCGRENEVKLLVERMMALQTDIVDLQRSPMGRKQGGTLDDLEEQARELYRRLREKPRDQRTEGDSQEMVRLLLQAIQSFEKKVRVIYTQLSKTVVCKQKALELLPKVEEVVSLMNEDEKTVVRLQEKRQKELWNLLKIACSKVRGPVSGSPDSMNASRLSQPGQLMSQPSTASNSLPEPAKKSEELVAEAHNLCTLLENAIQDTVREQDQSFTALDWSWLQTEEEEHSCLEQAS

[7] = target: Cyclin-dependent kinase 2 (Homo sapiens, UniProt P24941); experiment: Inhibition of Cdk2; in short: as §1
Liver microsomes [8] = experiment: Metabolic stability in rat liver microsomes assessed as clearance at 3 uM after 1 hr; assay type: ADME, Microsome
In short: (§3)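 Liver microsomes (mouse, human or rat) at 1 mg/mL protein with 3 µM compound in 65 mM phosphate buffer pH 7.4 and 1 mM NADPH, 37 °C, 1 h. Samples taken at 0 and 15 min and quenched with acetonitrile. Metabolic rate calculated from parent disappearance between 0 and 15 min.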

[9] = Metabolic stability in mouse liver microsomes assessed as clearance at 3 uM after 1 hr; assay type: ADME, Microsome; in short: as §3
Liver microsomes [10] = experiment: Metabolic stability in human liver microsomes assessed as clearance at 3 uM after 1 hr; assay type: ADME, Microsome; in short: as §3
[11] = Inhibition of IGFR; in short: as §1
[12] = target: Proto-oncogene tyrosine-protein kinase Src (Homo sapiens, UniProt P12931); experiment: Inhibition of Src; in short: as §1
Sequence of Proto-oncogene tyrosine-protein kinase Src (P12931 2-536 limits assumed): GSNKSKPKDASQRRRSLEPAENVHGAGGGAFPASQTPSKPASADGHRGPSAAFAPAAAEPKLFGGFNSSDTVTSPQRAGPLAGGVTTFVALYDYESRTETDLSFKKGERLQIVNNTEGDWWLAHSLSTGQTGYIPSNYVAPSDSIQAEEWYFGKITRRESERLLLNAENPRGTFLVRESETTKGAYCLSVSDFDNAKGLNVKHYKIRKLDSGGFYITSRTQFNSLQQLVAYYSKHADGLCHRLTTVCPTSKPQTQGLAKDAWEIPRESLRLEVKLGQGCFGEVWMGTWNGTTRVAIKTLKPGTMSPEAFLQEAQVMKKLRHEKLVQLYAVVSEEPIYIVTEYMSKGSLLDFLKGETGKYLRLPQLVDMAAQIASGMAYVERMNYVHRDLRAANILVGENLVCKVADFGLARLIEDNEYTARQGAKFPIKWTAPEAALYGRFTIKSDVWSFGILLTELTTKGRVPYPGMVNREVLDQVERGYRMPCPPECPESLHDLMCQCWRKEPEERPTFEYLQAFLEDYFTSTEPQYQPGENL

PBMC = experiment: Inhibition of LPS-induced TNFalpha production in human PBMC preincubated for 30 mins before LPS challenge measured afterr 6 hrs by ELISA; assay type: functional, cell-based
In short: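 PBMCs from healthy donor blood, isolated over ficoll in RPMI containing EDTA and polymyxin, then resuspended in RPMI/10% FBS at 1 × 10^6 cells/mL. Compound preincubated 30 min, then LPS added (25 ng/mL final). Incubated 6 h at 37 °C, 5% CO2; supernatant TNF-α measured by ELISA.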

[13] = AUC in rat at 2 mg/kg, iv; assay type: ADME, organism-based; set-up: dose 2 mg/kg, route intravenous; details: plasma
In short: (§4)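 Some compounds were dosed as a cassette of five compounds at 2 mg/kg each, after prescreening to exclude potent CYP inhibitors (IC50 < 10 µM).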

[14] = Cmax in rat at 2 mg/kg, iv; assay type: ADME, organism-based; set-up: dose 2 mg/kg, route intravenous; details: in vivo; in short: as §4
[15] = Volume of distribution at steady state in rat at 2 mg/kg, iv; assay type: ADME, organism-based; set-up: dose 2 mg/kg, route intravenous; details: in vivo, read-out: Vdss; in short: as §4
[16] = Selectivity ratio of IC50 for IKK1 to IC50 for IKK2
In short: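 Buffer was 25 mM Tris-HCl pH 7.5 with 7.5 mM MgCl2, 1 mM DTT, 5% glycerol and 470 µg/mL BSA. IKK-2 was typically 3 µg/mL final. Reactions ran 60 min at room temperature, stopped with 33 mM EDTA. Phospho-IκBα was read by fluorescence-polarization competition of a fluorescein phosphopeptide for an anti-phospho antibody. Ratio = IKK1 IC50/IKK2 IC50.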

[17] = Clearance in rat at 2 mg/kg, iv; assay type: ADME, organism-based; set-up: dose 2 mg/kg, route intravenous; details: in vivo; in short: as §4
[18] = Half life in rat at 2 mg/kg, iv; assay type: ADME, organism-based; set-up: dose 2 mg/kg, route intravenous; details: in vivo; in short: as §4
[19] = Cytotoxicity against human PBMC assessed as cell viability at 10 uM by alamar blue assay; assay type: cell-based; details: read-out: Activity

Structure (SMILES) | IC50 [1] [µM] | IC50 [2] [µM] | IC50 [3] [µM] | IC50 [4] [µM] | IC50 [5] [µM] | IC50 [6] [µM] | IC50 [7] [µM] | CL (Liver microsomes [8]) [nmol/mg/min] | CL [9] [nmol/mg/min] | CL (Liver microsomes [10]) [nmol/mg/min] | IC50 [11] [µM] | IC50 [12] [µM] | IC50 (PBMC) [µM] | AUC [13] [µM·h] | Cmax [14] [nM] | Vd [15] [L/kg] | Ratio IC50 [16] | clearance [17] [mL/min/kg] | half-life [18] [min] | viability at 10 µM [19] [%]
CNc1nc2oc(-c3ccccc3)nc2c2c1ncn2C | 17 | 0.27 | < 50 | 23 | 17 | 0.011 | 16 | 0.14 | 0.23 | 0.09 | < 50 | < 50 | – | – | – | – | – | – | – | –
CNc1nc2sc(-c3cccc(CNC(C)=O)c3)nc2c2c1ncn2C | 12 | 1.9 | < 50 | 17 | 9.1 | 0.022 | 31 | – | – | – | < 50 | < 50 | 0.35 | – | – | – | – | – | – | –
CNc1nc2sc(-c3ccccc3)nc2c2c1ncn2C | – | 3.5 | – | – | – | 0.006 | – | 0.12 | 0.25 | 0.09 | – | – | – | 2.8 | 3000 | 2.8 | 580 | 42 | 72 | –
CNc1nc2c(nc(-c3ccccc3)n2C)c2c1ncn2C | 14 | 4.3 | 12 | 14 | 19 | 0.52 | 23 | 0.08 | 0.12 | 0.13 | < 50 | < 50 | 0.44 | – | – | – | – | – | – | –
CNc1nc2sc(-c3ccc(F)cc3)nc2c2c1ncn2C | – | 3.1 | – | – | – | 0.026 | – | 0.095 | 0.21 | 0.13 | – | – | – | 1.6 | 1600 | 3.2 | – | 67 | 36 | 74
CC(=O)NCCNc1nc2sc(-c3ccc(F)cc3)nc2c2c1ncn2C | – | 5 | – | – | – | 0.033 | – | 0 | 0.065 | 0.003 | – | – | – | 2.7 | 4700 | 0.5 | – | 16 | 24 | 80
